Inconclusive results are not listed.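 Rule for the calls, unless noted: active = viability increase at or above a cutoff of the median across tested compounds plus 3 SD (cut at about 8.5% in these data, passing the limit was not always enough); inconclusive = some gains above the cutoff, reason not given; inactive = the rest.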
Assays:
[1] = S. cerevisiae growth inhibition in permissive medium (OD615), pilot counter-assay for S. cerevisiae lifespan shortening project, permissive growth control (AID 705;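 active = growth inhibition above 25% in both replicates, a cutoff set 3 SD above the mean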); settings: OD615, 24 h, at 10 µM, stronger effect = higher value
Procedure, shortened: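 System: S. cerevisiae with engineered DeaD lifespan system / Measured by: absorbance (optical density) at 615 nm / Read-out: reduction in yeast growth (OD615) / Times: 4 h cell pre-growth, 24 h exposure at 30 °C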

[2] = S. cerevisiae growth inhibition in restrictive medium, OD615, pilot screen, restrictive growth control, yeast lifespan reduction project (AID 706;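 active = growth inhibition above a set limit, 3 SD over mean compound inhibition, in both replicates, cut at about 43% in these data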;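 note: modified DeaD lifespan yeast strain shifted to restrictive glucose medium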); settings: OD615, 48 h, at 10 µM, stronger effect = higher value
Procedure, shortened: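 System: Engineered S. cerevisiae DeaD strain | Buffer or medium: Glucose-based CSMM-D restrictive medium | Schedule: 4 h pre-incubation, 48 h exposure at 30 °C | Technique: Optical density at 615 nm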

[3] = doxorubicin toxicity protection in MRP-1 cells – H69AR cells, CellTiter-Glo, duplicate, MRP-1 activator project, pilot screen (AID 807); settings: H69AR viability with doxorubicin, CellTiter-Glo luminescence; at 10 µM; stronger effect = higher value;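 note: compound pretreatment 18-22 h then 72 h combined with doxorubicin; 0% = doxorubicin alone and 100% = vehicle without doxorubicin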
[4] = viability of PTEN-null HCT116 cells – cell-based, HCT116 clonal line, CellTiter-Glo, pilot screen (AID 824;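 active = viability at or below 27.92% in each of two runs, the all-compound median minus 4 SD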;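 note: 0% = 20 µM Hyamine control and 100% = vehicle cell control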); settings: HCT116 PTEN-deleted viability, 60 h, at 10 µM, stronger effect = lower value
[5] = RAM pathway blockade in budding yeast – dse1pr::URA3 reporter, 5-FOA selection, pilot screen (AID 869;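 active = inhibition over a set limit, the all-compound mean plus 3 SD, in both replicate runs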;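 note: 0% = DMSO wells with no growth and 100% = 10 µM 1-NA-PP1 with full growth; RAM network block rescues cells from 5-FOA so hits raise OD615 growth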); settings: S. cerevisiae dse1pr::URA3 5-FOA growth, OD615, 2 d; at 10 µM; stronger effect = higher value; strain carries analog-sensitive mutant Cbk1 kinase
[6] = RAM signaling pathway blockade in yeast – S. cerevisiae, Pdr1DBD-CYC8 efflux-inhibited sensitized strain, primary screen (AID 1298;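 active = RAM network inhibition above 8.4% in each of two replicates, 3 SD over the compound average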;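 note: 0% = DMSO untreated cells without growth and 100% = 10 µM 1-NA-PP1 full growth; higher means more yeast growth rescued from 5-FOA killing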); settings: S. cerevisiae cbk1-as DSE1-URA3 strain, 5-FOA growth OD615, 2 d; at 50 µM; stronger effect = higher value

CCCC(C)NC(=O)c1ccc(F)cc1 (centres undefined)
inactive: growth inhibition [1] -11.8% | growth inhibition [2] -7.83% | viability increase [3] -1.81% | viability [4] 99.9% | inhibition [5] 0.66% | RAM network inhibition [6] 1.8%

C=CCn1c(SC(CCO)C(=O)NCc2ccco2)nc2sc3c(c2c1=O)CCC3 (centres undefined)
inactive: growth inhibition [1] -8.84% | growth inhibition [2] 0.375% | viability increase [3] -5.67% | viability [4] 84.7% | inhibition [5] 1.2% | RAM network inhibition [6] 5.12%

CCC(C)NC(=O)c1cn(C)c(=O)c2cc(OC)c(OC)cc12 (centres undefined)
inactive: growth inhibition [1] -6.39% | growth inhibition [2] -12.4% | viability increase [3] -3.24% | viability [4] 99.7% | inhibition [5] 1.1% | RAM network inhibition [6] 5.28%

O=C(CN1CCN(c2ccccn2)CC1)N(c1ccccc1)c1ccc2ccccc2c1
inactive: growth inhibition [1] -6.17% | growth inhibition [2] -0.835% | viability increase [3] -1.57% | viability [4] 69.9% | inhibition [5] 2.88% | RAM network inhibition [6] 5.32%

O=C(Cc1c(C(=O)O)[nH]c2ccccc12)Nc1ccc2c(c1)OCO2
inactive: growth inhibition [1] -7.96% | growth inhibition [2] -0.57% | viability increase [3] -2.23% | viability [4] 99.7% | inhibition [5] 0.445% | RAM network inhibition [6] 2.01%

Cc1csc(SCC(=O)c2ccc(S(=O)(=O)N3CCOCC3)cc2)n1
inactive: growth inhibition [1] 0.36% | growth inhibition [2] 21.8% | viability increase [3] -3.72% | viability [4] 98.2% | inhibition [5] 0.265% | RAM network inhibition [6] 7.03%

O=C(O)CNS(=O)(=O)c1ccc(F)cc1
inactive: growth inhibition [1] -6.07% | growth inhibition [2] -7.54% | viability increase [3] -0.77% | viability [4] 94.4% | inhibition [5] 2.21% | RAM network inhibition [6] 0.32%

CCOC(=O)N1CCN(C(=O)CN(c2ccc(Cl)c(C(F)(F)F)c2)S(C)(=O)=O)CC1
inactive: growth inhibition [1] -5.69% | growth inhibition [2] -17.2% | viability increase [3] -4.27% | viability [4] 90.3% | inhibition [5] -0.06% | RAM network inhibition [6] 3.68%

CCCCC1CC(CSc2ncn[nH]2)OC1=O (centres undefined)
inactive: growth inhibition [1] -11.3% | growth inhibition [2] -7.68% | viability increase [3] 1.38% | viability [4] 98% | inhibition [5] 1.21% | RAM network inhibition [6] 0.01%

O=C1C(=O)N(CCCn2ccnc2)C(c2cccnc2)/C1=C(/O)c1ccc(Br)cc1 (centres undefined)
inactive: growth inhibition [1] -7.97% | growth inhibition [2] 7.01% | viability increase [3] -0.15% | viability [4] 104% | inhibition [5] 1.9% | RAM network inhibition [6] 4%

O=c1c2c(nc3c(-c4ccccc4)c[nH]n13)CCCC2
inactive: growth inhibition [1] -7.02% | growth inhibition [2] -8.55% | viability increase [3] -5.26% | viability [4] 49.2% | inhibition [5] 1.02% | RAM network inhibition [6] 0.27%

COc1ccccc1N1CCN(CC(O)COc2ccc3c(C)cc(=O)oc3c2)CC1 (centres undefined)
inactive: growth inhibition [1] -3.12% | growth inhibition [2] -9.43% | viability increase [3] -2.57% | viability [4] 92.3% | inhibition [5] 1.95% | RAM network inhibition [6] 2.88%

COC(=O)C1=C(C)NC2=C(C(=O)CC(c3cccs3)C2)C1c1ccsc1 (centres undefined)
inactive: growth inhibition [1] -7.01% | growth inhibition [2] 2.53% | viability increase [3] -6.75% | viability [4] 40.1% | inhibition [5] 1.25% | RAM network inhibition [6] 4.86%

O=C(NCc1ccco1)c1ccc(CN2CCOCC2)cc1
inactive: growth inhibition [1] -5.32% | growth inhibition [2] 1.69% | viability increase [3] -3.13% | viability [4] 105% | inhibition [5] 2.41% | RAM network inhibition [6] 2.2%

COc1ccc(S(=O)(=O)N2CCCCC2C(=O)O)cc1OC (centres undefined)
inactive: growth inhibition [1] -7% | growth inhibition [2] -10.8% | viability increase [3] -0.69% | viability [4] 101% | inhibition [5] 2.17% | RAM network inhibition [6] 5.22%

COC(=O)C1=C(C)N(c2ccc(F)cc2)C(=O)C1
inactive: growth inhibition [1] -6.78% | growth inhibition [2] -12.3% | viability increase [3] -2.11% | viability [4] 93.6% | inhibition [5] 1.19% | RAM network inhibition [6] -0.26%

CCc1c(C)sc(NC(=O)C2CCCCC2C(=O)O)c1C(N)=O (centres undefined)
inactive: growth inhibition [1] 15.1% | growth inhibition [2] 25.8% | viability increase [3] -4% | viability [4] 101% | inhibition [5] 1.77% | RAM network inhibition [6] 9.48%

COCCNC(=O)C1c2ccccc2C(=O)N(CCOC)C1c1ccc(F)cc1 (centres undefined)
inactive: growth inhibition [1] -6.02% | growth inhibition [2] 3.31% | viability increase [3] -2.15% | viability [4] 101% | inhibition [5] 1.29% | RAM network inhibition [6] 0.46%

Cc1ccc(OCC(O)CN2CCN(c3ccccc3)CC2)cc1 (centres undefined)
inactive: growth inhibition [1] -3.02% | growth inhibition [2] -2.13% | viability increase [3] -0.7% | viability [4] 99.9% | inhibition [5] 1.23% | RAM network inhibition [6] 7.87%

Source: PubChem BioAssay
